In ChEMBL document CHEMBL1142436, “Design and synthesis of 4-substituted indolo[3,2-e][1,2,3]triazolo[1,5-a]pyrimidine derivatives with antitumor activity” (2008):

What was measured:
Assay type in all cases: functional
PC-3 = assay: Growth inhibition of human PC3 cells after 48 hrs; conditions: PC-3, 48 h; for TGI: read-out: pTGI (converted)
Outline: (§1)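 NCI ~60-line screen. Cells were grown in RPMI 1640 with 5% FBS and 2 mM L-glutamine and plated at 5000–40000 cells/well. After a 24 h preincubation, five drug concentrations from DMSO stocks were added for 48 h at 37 °C. Cells were TCA-fixed, stained with SRB and read at 515 nm. GI50 was taken from time-zero and control absorbances and reported as pGI50.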

UACC-257 = assay: Growth inhibition of human UACC257 cells after 48 hrs; conditions: UACC-257, 48 h; for TGI: read-out: pTGI (converted)
Outline: (§2)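 NCI 60-line screen: cells in RPMI 1640 with 5% FBS and 2 mM L-glutamine, plated at 5000–40000 cells/well, grown 24 h (37 °C, 5% CO₂), then exposed to five 10-fold or ½-log dilutions (DMSO stock) for 48 h. Fixed with TCA (final 10% for adherent cells, 16% for suspension cells), then SRB stained with absorbance at 515 nm. GI50 from percentage growth relative to time-zero and control wells.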

SW-620 = assay: Growth inhibition of human SW620 cells after 48 hrs; conditions: SW-620, 48 h; for TGI: read-out: pTGI (converted); outline: as §2
A498 = assay: Growth inhibition of human A498 cells after 48 hrs; conditions: A498, 48 h; for TGI: read-out: pTGI (converted); outline: as §1
SN12C = assay: Growth inhibition of human SN12C cells after 48 hrs; conditions: for TGI: read-out: pTGI (converted); outline: as §2
RPMI-8226 = assay: Growth inhibition of human RPMI8226 cells after 48 hrs; conditions: RPMI-8226, 48 h; for TGI: read-out: pTGI (converted); outline: as §1
NCI-H460 = assay: Growth inhibition of human NCI-H460 cells after 48 hrs; conditions: NCI-H460, 48 h; for TGI: read-out: pTGI (converted); outline: as §1
HL-60 = assay: Growth inhibition of human HL60 cells after 48 hrs; conditions: HL-60, 48 h; for TGI: read-out: pTGI (converted); outline: as §1
KM12 = assay: Growth inhibition of human KM12 cells after 48 hrs; conditions: KM12, 48 h; for TGI: read-out: pTGI (converted); outline: as §1
MCF7 = assay: Growth inhibition of human MCF7 cells after 48 hrs; conditions: MCF7, 48 h; for TGI: read-out: pTGI (converted); outline: as §1
DU-145 = assay: Growth inhibition of human DU145 cells after 48 hrs; conditions: DU-145, 48 h; for TGI: read-out: pTGI (converted); outline: as §1
RXF 393 = assay: Growth inhibition of human RXF393 cells after 48 hrs; conditions: RXF 393, 48 h; for TGI: read-out: pTGI (converted); outline: as §1
NCI/ADR-RES = assay: Growth inhibition of human NCI/ADR-RES cells after 48 hrs; conditions: for TGI: read-out: pTGI (converted); outline: as §1
SK-OV-3 = assay: Growth inhibition of human SKOV3 cells after 48 hrs; conditions: SK-OV-3, 48 h; for TGI: read-out: pTGI (converted); outline: as §2
EKVX = assay: Growth inhibition of human EKVX cells after 48 hrs; conditions: for TGI: read-out: pTGI (converted); outline: as §1
SF-268 = assay: Growth inhibition of human SF268 cells after 48 hrs; conditions: SF-268, 48 h; for TGI: read-out: pTGI (converted); outline: as §1
MDA-MB-231 = assay: Growth inhibition of human MDA-MB-231 cells after 48 hrs; conditions: MDA-MB-231, 48 h; for TGI: read-out: pTGI (converted); outline: as §1
HCC 2998 = assay: Growth inhibition of human HCC2998 cells after 48 hrs; conditions: HCC 2998, 48 h; for TGI: read-out: pTGI (converted); outline: as §1
MOLT-4 = assay: Growth inhibition of human MOLT4 cells after 48 hrs; conditions: MOLT-4, 48 h; for TGI: read-out: pTGI (converted); outline: as §1
U-251 = assay: Growth inhibition of human U251 cells after 48 hrs; conditions: U-251, 48 h; for TGI: read-out: pTGI (converted); outline: as §2
786-0 = assay: Growth inhibition of human 786-0 cells after 48 hrs; conditions: 786-0, 48 h; for TGI: read-out: pTGI (converted); outline: as §1
CAKI-1 = assay: Growth inhibition of human CAKI1 cells after 48 hrs; conditions: CAKI-1, 48 h; for TGI: read-out: pTGI (converted); outline: as §1
OVCAR-5 = assay: Growth inhibition of human OVCAR5 cells after 48 hrs; conditions: OVCAR-5, 48 h; for TGI: read-out: pTGI (converted); outline: as §1
[1] = read-out: Log LC50 (the source's name) (converted)

CCOC(=O)CNC(=O)CCCn1c(=O)c2c3ccccc3n(C)c2n2nnc(-c3ccccc3)c12
GI50 (PC-3): 8.51 µM
LC50 (PC-3): > 50.1 µM
TGI (PC-3): > 50.1 µM
GI50 (UACC-257): > 50.1 µM
LC50 (UACC-257): > 50.1 µM
TGI (UACC-257): > 50.1 µM
GI50 (SW-620): > 50.1 µM
LC50 (lethal concentration, 50% cell kill) (SW-620): > 50.1 µM
TGI (SW-620): > 50.1 µM
GI50 (A498): 7.59 µM
CC50 (A498; [1]): > 50.1 µM
TGI (A498): 24.5 µM
GI50 (SN12C): > 50.1 µM
LC50 (SN12C): > 50.1 µM
TGI (SN12C): > 50.1 µM
GI50 (RPMI-8226): 10.7 µM
LC50 (RPMI-8226): > 50.1 µM
TGI (RPMI-8226): 33.9 µM
GI50 (NCI-H460): > 50.1 µM
LC50 (NCI-H460): > 50.1 µM
TGI (NCI-H460): > 50.1 µM
GI50 (HL-60): 20.4 µM
LC50 (HL-60): > 50.1 µM
TGI (HL-60): > 50.1 µM
GI50 (KM12): > 50.1 µM
LC50 (KM12): > 50.1 µM
TGI (KM12): > 50.1 µM
GI50 (MCF7): 31.6 µM
LC50 (MCF7): > 50.1 µM
TGI (MCF7): > 50.1 µM
GI50 (DU-145): 32.4 µM
LC50 (DU-145): > 50.1 µM
TGI (DU-145): > 50.1 µM
GI50 (RXF 393): 1.32 µM
LC50 (RXF 393): 22.4 µM
TGI (RXF 393): 4.37 µM
GI50 (NCI/ADR-RES): > 50.1 µM
LC50 (concentration killing 50% of cells) (NCI/ADR-RES): > 50.1 µM
TGI (NCI/ADR-RES): > 50.1 µM
GI50 (SK-OV-3): 6.76 µM
LC50 (SK-OV-3): > 50.1 µM
TGI (SK-OV-3): 43.7 µM
GI50 (EKVX): > 50.1 µM
LC50 (EKVX): > 50.1 µM
TGI (EKVX): 20.4 µM
GI50 (SF-268): 14.1 µM
CC50 (SF-268; [1]): > 50.1 µM
TGI (SF-268): > 50.1 µM
GI50 (MDA-MB-231): 14.8 µM
LC50 (concentration killing 50% of cells) (MDA-MB-231): > 50.1 µM
TGI (MDA-MB-231): 30.9 µM
GI50 (HCC 2998): > 50.1 µM
LC50 (HCC 2998): > 50.1 µM
TGI (HCC 2998): > 50.1 µM
GI50 (MOLT-4): > 50.1 µM
LC50 (MOLT-4): > 50.1 µM
TGI (MOLT-4): > 50.1 µM
GI50 (U-251): 4.17 µM
LC50 (U-251): 46.8 µM
TGI (U-251): 14.5 µM
GI50 (786-0): 5.13 µM
LC50 (786-0): > 50.1 µM
TGI (786-0): 17.4 µM
GI50 (CAKI-1): 8.32 µM
LC50 (concentration killing 50% of cells) (CAKI-1): 47.9 µM
TGI (CAKI-1): 20 µM
GI50 (OVCAR-5): 27.5 µM
LC50 (concentration killing 50% of cells) (OVCAR-5): > 50.1 µM
TGI (OVCAR-5): > 50.1 µM

CCCCN(CCCC)CCCn1c(=O)c2c3ccccc3n(C)c2n2nnc(-c3ccccc3)c12
GI50 (PC-3): 18.2 µM
TGI (PC-3): 47.9 µM
GI50 (UACC-257): 28.8 µM
TGI (UACC-257): 83.2 µM
GI50 (SW-620): 26.3 µM
TGI (SW-620): > 100 µM
GI50 (A498): 42.7 µM
TGI (A498): > 100 µM
GI50 (SN12C): 19.5 µM
TGI (SN12C): 95.5 µM
GI50 (RPMI-8226): 6.03 µM
TGI (RPMI-8226): 49 µM
GI50 (NCI-H460): 40.7 µM
TGI (NCI-H460): > 100 µM
GI50 (HL-60): 2.57 µM
TGI (HL-60): 41.7 µM
GI50 (KM12): 33.9 µM
TGI (KM12): > 100 µM
GI50 (MCF7): 37.2 µM
TGI (MCF7): > 100 µM
GI50 (DU-145): 47.9 µM
TGI (DU-145): > 100 µM
GI50 (RXF 393): 14.1 µM
TGI (RXF 393): 42.7 µM
GI50 (NCI/ADR-RES): 14.1 µM
TGI (NCI/ADR-RES): 67.6 µM
GI50 (SK-OV-3): 30.2 µM
TGI (SK-OV-3): 30.2 µM
GI50 (EKVX): 56.2 µM
TGI (EKVX): > 100 µM
GI50 (SF-268): > 100 µM
TGI (SF-268): > 100 µM
GI50 (MDA-MB-231): 36.3 µM
TGI (MDA-MB-231): > 100 µM
GI50 (HCC 2998): 20.4 µM
TGI (HCC 2998): > 100 µM
GI50 (MOLT-4): 13.8 µM
TGI (MOLT-4): > 100 µM
GI50 (U-251): 33.1 µM
TGI (U-251): > 100 µM
GI50 (786-0): 38.9 µM
TGI (786-0): > 100 µM
GI50 (CAKI-1): 50.1 µM
TGI (CAKI-1): > 100 µM
GI50 (OVCAR-5): 22.4 µM
TGI (OVCAR-5): > 100 µM
